One assay concerns Giardia intestinalis. Kind of assay: Antiprotozoal activity against Giardia intestinalis IMSS:0989:1 after 48 hrs. Conditions: Giardia duodenalis, IMSS:0989:1, 48 h. It counts as functional, organism-based. In short, it runs like this:
(§1)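 Trophozoites were grown in modified TYI-S-33 with 10% calf serum, with bovine bile added for Giardia. 5 × 10⁴ trophozoites (Giardia, Trichomonas) or 6 × 10³ (Entamoeba) were exposed to increasing concentrations for 48 h at 37 °C, with DMSO as negative control. Cells were washed, regrown 48 h drug-free, and counted. IC50 was by Probit analysis, in triplicate, repeated at least twice.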

A further assay deals with Entamoeba histolytica. Kind of assay: Antiprotozoal activity against Entamoeba histolytica HM-1:IMSS after 48 hrs. It counts as functional, organism-based. In short, it runs like this:
as §1

Assay [1] deals with Trichinella spiralis. The assay is described as follows: Antitrichinellosis activity against Trichinella spiralis ML assessed as reduction of parasites viability at 0.18 uM after 3 days by MTT assay. It counts as functional. In short, it runs like this: (§2)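 1000 muscle larvae per well in RPMI 1640 were exposed to 0.18, 0.37 or 1.80 compound for 3 days at 37 °C in humid 5% CO2, with medium and compound renewed daily. Viability was read by MTT colorimetry as percent reduction of metabolic activity.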

The test system of assay [2] is Trichinella spiralis. The assay is described as follows: Antitrichinellosis activity against adult phase of Trichinella spiralis ML infected in mouse assessed as reduction of parasites level at 75 mg/kg administered 3 days after postinfection measured after 6 days relative to control. It counts as functional. The arrangement: scale not given: the % may be the effect or the level left. In a few lines:
(§3)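 Groups of six mice were infected with 800 muscle larvae and given a single dose on day 3 post-infection. Mice were killed on day 6 post-infection and intestinal adults recovered. Read-out was percent adult load reduction.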

In assay [3] the test system is Trichinella spiralis. The assay is described as follows: Antitrichinellosis activity against Trichinella spiralis ML assessed as reduction of parasites viability at 0 37 uM after 3 days by MTT assay. It counts as functional. In short, it runs like this: as §2
Assay [4] concerns Trichinella spiralis. Kind of assay: Antitrichinellosis activity against muscle larvae pahse of Trichinella spiralis ML larvae infected in mouse assessed as reduction of parasites level at 75 mg/kg administered for 7 consecutive days from day 28 postinfection measured on day 7 relative to control. It counts as functional. The arrangement: scale not given: the % may be the effect or the level left. In short, it runs like this:
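Groups of 10 mice were infected with 800 muscle larvae and treated at 75 mg/Kg from day 28 post-infection for 7 consecutive days. Mice were killed 7 days after treatment and muscle larvae recovered. Read-out was percent larval load reduction.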

Assay [5] relates to Trichinella spiralis. Kind of assay: Antitrichinellosis activity against adult phase of Trichinella spiralis ML infected in mouse assessed as reduction of parasites level at 50 mg/kg administered 3 days after postinfection measured after 6 days relative to control. It counts as functional. The arrangement: scale not given: the % may be the effect or the level left. In short, it runs like this:
as §3

Assay [6] deals with Trichinella spiralis. Kind of assay: Antitrichinellosis activity against Trichinella spiralis ML assessed as reduction of parasites viability at 1.8 uM after 3 days by MTT assay. It counts as functional. In short, it runs like this:
as §2

The subject of another assay is Trichomonas vaginalis. The assay is described as follows: Antiprotozoal activity against Trichomonas vaginalis G3 after 48 hrs. The settings on record: G3, 48 h. It counts as functional, organism-based. In short, it runs like this:
as §1

Another assay relates to Leishmania mexicana. The assay is described as follows: Antileishmanial activity against Leishmania mexicana MHOM/MX92/UAY68 after 48 hrs. Conditions: MHOM/MX92/UAY68, 48 h. It counts as functional, organism-based. In short, it runs like this:
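Promastigotes at 2 × 10⁴/mL in RPMI 1640 with 10% FBS, 26 °C, were exposed to 0.1, 0.5, 1.5, 10 and 20 (final) of compound, with DMSO as negative control. Each concentration was run in triplicate. Parasites were fixed in 0.14 M NaCl/3.7% formaldehyde and counted in a Neubauer chamber.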

Structures are written as SMILES. Activity calls are given as the source filed them. No cut-off for these calls is given here.

Take `FC(F)(F)c1nc2cc(Oc3cccc(Cl)c3Cl)c(Cl)cc2[nH]1`: the IC50 stood at 31 nM with Giardia intestinalis and 20 nM in the assay on Entamoeba histolytica.

As to `CCCSc1ccc2[nH]c(NC(=O)OC)nc2c1` [ALBENDAZOLE], the Activity in the assay on Trichinella spiralis [1] turned out to be 58.6%; in the assay with Trichinella spiralis [2], 73%; in the assay with Trichinella spiralis [3] it was 61.9%; in the assay with Trichinella spiralis [4], 63%; in the assay on Trichinella spiralis [5], 62%; in the assay with Trichinella spiralis [6], 67%.

On to `Cn1c(C(F)(F)F)nc2cc(Cl)c(Oc3cccc4ccccc34)cc21`, for which the IC50 is 12 nM in the assay on Giardia intestinalis, 451 nM in the assay with Trichomonas vaginalis, 17 nM with Entamoeba histolytica and 50100 nM in the assay with Leishmania mexicana. The results for the Activity with Trichinella spiralis [1], with Trichinella spiralis [3] and in the assay with Trichinella spiralis [6] were 6%, 14% and 18%, respectively.

As to `FC(F)(F)c1nc2cc(Oc3cccc(Cl)c3Cl)ccc2[nH]1`, the figures for the IC50 in the assay with Giardia intestinalis, in the assay with Trichomonas vaginalis and with Entamoeba histolytica were 54 nM, 535 nM and 18 nM, respectively. Also, the Activity in the assay on Trichinella spiralis [1] is on record as 20%; in the assay with Trichinella spiralis [3], 24%; with Trichinella spiralis [6], 29%.

Take `FC(F)(F)c1nc2cc(Oc3cccc4ccccc34)c(Cl)cc2[nH]1`: the IC50 stood at 5 nM in the assay with Giardia intestinalis, 86 nM in the assay on Trichomonas vaginalis, 19 nM in the assay with Entamoeba histolytica and 13800 nM in the assay with Leishmania mexicana. In addition, the Activity in the assay on Trichinella spiralis [1] turned out to be 43%; in the assay with Trichinella spiralis [2], 80%; in the assay with Trichinella spiralis [3], 50%; in the assay on Trichinella spiralis [4], 40%; with Trichinella spiralis [5], 69%; in the assay with Trichinella spiralis [6], 65%.

On to `CSc1nc2cc(Cl)c(Oc3cccc(Cl)c3Cl)cc2[nH]1` [TRICLABENDAZOLE], for which the Activity is listed as 7% in the assay with Trichinella spiralis [2], 25% with Trichinella spiralis [4] and 41% in the assay on Trichinella spiralis [5].

With `Cn1c(C(F)(F)F)nc2cc(Oc3cccc4ccccc34)c(Cl)cc21`, the IC50 in the assay on Giardia intestinalis is 23 nM; in the assay with Trichomonas vaginalis, 970 nM; in the assay with Entamoeba histolytica it was 38 nM; in the assay on Leishmania mexicana it was 65200 nM. In addition, the Activity was 15% in the assay on Trichinella spiralis [1]; 36% in the assay with Trichinella spiralis [2]; 29% in the assay on Trichinella spiralis [3]; 64% in the assay with Trichinella spiralis [4]; 63% in the assay on Trichinella spiralis [6]. Moreover, in the assay with Trichinella spiralis [5], the outcome was inactive.

As to `Cc1ncc([N+](=O)[O-])n1CCO` [METRONIDAZOLE], in the assay on Trichomonas vaginalis, the IC50 came to 216 nM.

As to `Cn1c(C(F)(F)F)nc2cc(Oc3cccc(Cl)c3Cl)ccc21`, the IC50 with Giardia intestinalis is 30 nM; with Trichomonas vaginalis, 16 nM; in the assay with Entamoeba histolytica it was 9 nM; with Leishmania mexicana it was 24000 nM. In addition, the Activity with Trichinella spiralis [1] is 54%; in the assay with Trichinella spiralis [2], 58%; in the assay on Trichinella spiralis [3] it was 62%; with Trichinella spiralis [4], 46%; with Trichinella spiralis [6], 80%.

As to `Cn1c(C(F)(F)F)nc2cc(Cl)ccc21`, 238 nM corresponded to half-maximal inhibition in the assay with Trichomonas vaginalis (IC50). Besides, the Activity in the assay on Trichinella spiralis [6] stood at 39%.

On to `Cn1c(C(F)(F)F)nc2ccc(Oc3cccc(Cl)c3Cl)cc21`, for which the IC50 in the assay on Giardia intestinalis came to 63 nM; in the assay on Trichomonas vaginalis it was 110 nM; with Entamoeba histolytica, 19 nM; in the assay with Leishmania mexicana, 4100 nM. Moreover, the Activity in the assay on Trichinella spiralis [1] is given as 44%; with Trichinella spiralis [3] it was 48%; in the assay on Trichinella spiralis [6], 67%.

Compound `N=C(N)c1ccc(OCCCCCOc2ccc(C(=N)N)cc2)cc1` [PENTAMIDINE] came in with an IC50 in the assay with Leishmania mexicana of 2420 nM.

On to `CSc1nc2cc(Oc3cccc4ccccc34)c(Cl)cc2[nH]1`, for which the Activity with Trichinella spiralis [4] turned out to be 24%; in the assay with Trichinella spiralis [5] it was 28%.

Regarding `FC(F)(F)c1nc2cc(Cl)c(Cl)cc2[nH]1`, the IC50 in the assay with Trichomonas vaginalis was 235 nM; in the assay on Leishmania mexicana it was 20800 nM. Besides, the Activity with Trichinella spiralis [6] is listed as 19%.
